{"source": "ChEMBL document CHEMBL1157101", "about": "“A series of alpha-heterocyclic carboxaldehyde thiosemicarbazones inhibit topoisomerase IIalpha catalytic activity” (J Med Chem, 2010)", "key": {"[1]": {"target": "T1, DNA topoisomerase 2-alpha (Homo sapiens, UniProt P11388)", "T1 sequence (P11388 whole entry)": "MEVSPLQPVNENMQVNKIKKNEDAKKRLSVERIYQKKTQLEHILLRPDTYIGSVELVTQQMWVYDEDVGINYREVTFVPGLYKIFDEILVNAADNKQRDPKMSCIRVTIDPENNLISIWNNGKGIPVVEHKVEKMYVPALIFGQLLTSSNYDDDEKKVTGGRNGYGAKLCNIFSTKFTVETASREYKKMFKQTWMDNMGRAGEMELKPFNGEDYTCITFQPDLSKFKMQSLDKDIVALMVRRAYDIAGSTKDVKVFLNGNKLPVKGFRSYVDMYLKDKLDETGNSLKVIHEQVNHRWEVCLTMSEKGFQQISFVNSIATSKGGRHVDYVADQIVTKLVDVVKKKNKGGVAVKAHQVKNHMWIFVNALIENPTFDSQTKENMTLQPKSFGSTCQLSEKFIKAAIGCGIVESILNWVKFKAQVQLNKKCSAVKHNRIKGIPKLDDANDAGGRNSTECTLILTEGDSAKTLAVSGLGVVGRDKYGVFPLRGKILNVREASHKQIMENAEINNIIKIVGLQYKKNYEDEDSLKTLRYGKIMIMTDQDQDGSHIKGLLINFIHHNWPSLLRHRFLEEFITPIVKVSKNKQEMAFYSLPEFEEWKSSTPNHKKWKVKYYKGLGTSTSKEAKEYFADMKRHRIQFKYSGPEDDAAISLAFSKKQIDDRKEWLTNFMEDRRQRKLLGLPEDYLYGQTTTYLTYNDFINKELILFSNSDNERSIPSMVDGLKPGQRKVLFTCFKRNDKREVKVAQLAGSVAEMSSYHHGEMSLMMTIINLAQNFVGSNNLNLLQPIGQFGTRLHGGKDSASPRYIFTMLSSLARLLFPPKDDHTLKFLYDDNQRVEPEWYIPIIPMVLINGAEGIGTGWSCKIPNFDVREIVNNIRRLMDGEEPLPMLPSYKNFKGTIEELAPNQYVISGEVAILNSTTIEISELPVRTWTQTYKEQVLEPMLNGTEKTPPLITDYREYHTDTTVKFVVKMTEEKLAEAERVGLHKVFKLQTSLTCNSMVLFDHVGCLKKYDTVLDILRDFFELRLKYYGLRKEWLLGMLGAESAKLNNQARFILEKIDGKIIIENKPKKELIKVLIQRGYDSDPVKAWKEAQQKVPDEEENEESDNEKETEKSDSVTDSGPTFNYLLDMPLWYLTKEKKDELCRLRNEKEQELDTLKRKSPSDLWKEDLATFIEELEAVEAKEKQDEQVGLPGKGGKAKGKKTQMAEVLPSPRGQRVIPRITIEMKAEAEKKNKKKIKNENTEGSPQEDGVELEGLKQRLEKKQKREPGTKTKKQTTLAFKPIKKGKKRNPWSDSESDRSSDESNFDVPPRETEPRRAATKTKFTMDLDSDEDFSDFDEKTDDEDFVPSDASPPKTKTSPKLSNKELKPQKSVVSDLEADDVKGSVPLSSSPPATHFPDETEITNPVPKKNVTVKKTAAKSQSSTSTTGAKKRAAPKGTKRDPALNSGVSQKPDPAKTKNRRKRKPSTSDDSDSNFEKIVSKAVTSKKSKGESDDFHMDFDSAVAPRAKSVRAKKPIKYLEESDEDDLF", "test": "Inhibition of human topoisomerase 2alpha-mediated decatenation of kDNA"}, "[2]": {"target": "T1, DNA topoisomerase 2-alpha", "test": "Inhibition of topoisomerase-2 alpha in human HT-29 cells assessed as reversal of etoposide-mediated DNA double strand break measured as phosphorylated histone2A level at 1 uM by immunostaining", "type": "cell-based"}, "MCF7": {"tested_on": "MCF7", "test": "Antiproliferative activity against human MCF7 cells after 72 hrs by sulforhodamine B assay", "type": "functional, cell-based", "conditions": "MCF7, 72 h"}, "K562": {"tested_on": "K562", "test": "Antiproliferative activity against human K562 cells after 72 hrs by sulforhodamine B assay", "type": "functional, cell-based", "conditions": "K562, 72 h", "procedure,_shortened": "(§1)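 Cells seeded and exposed in triplicate to graded compound concentrations for 72 h. Suspension cells read by MTT conversion to coloured product; adherent cells read by sulforhodamine B. IC50 (50% growth inhibition versus untreated control) derived by the Logit method.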"}, "HT-29 [3]": {"tested_on": "HT-29", "test": "Inhibition of DNA synthesis in human HT-29 cells measured up to 8 hrs by BrdU incorporation assay", "type": "functional, cell-based", "procedure,_shortened": "(§2)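 HT-29 cells; DNA synthesis measured by BrdU incorporation with flow detection.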"}, "[4]": {"target": "T1, DNA topoisomerase 2-alpha", "test": "Inhibition of human topoisomerase 2alpha binding to pBR322 DNA binding by electrophoretic mobility shift assay", "procedure,_shortened": "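Electrophoretic mobility shift assay. 0.2 μg supercoiled pBR322 with 200 nM human Topo IIα, ± compound, 10 min at 37 °C. Separated 90 min on 1% agarose containing 0.5 μg/mL ethidium bromide in TAE.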"}, "[5]": {"target": "T1, DNA topoisomerase 2-alpha", "test": "Inhibition of topoisomerase-2 alpha in human HL60/MX2 cells assessed as antagonization of enzyme-DNA cleavage complex at 100 uM", "type": "cell-based"}, "[6]": {"target": "T1, DNA topoisomerase 2-alpha", "test": "Binding affinity to human topoisomerase 2 alpha ATPase domain", "procedure,_shortened": "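Surface plasmon resonance. Human Topo IIα ATPase domain immobilised on CM5 chips after activation of surface carboxyl groups. Serial compound dilutions flowed over the chip and sensorgrams recorded. KD obtained by steady-state affinity fitting.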"}, "HCT-116": {"tested_on": "HCT-116", "test": "Antiproliferative activity against human HCT116 cells after 72 hrs by sulforhodamine B assay", "type": "functional, cell-based", "conditions": "HCT-116, 72 h", "procedure,_shortened": "as §1"}, "MKN-28": {"tested_on": "MKN-28", "test": "Antiproliferative activity against human MKN28 cells after 72 hrs by sulforhodamine B assay", "type": "functional, cell-based", "conditions": "MKN-28, 72 h", "procedure,_shortened": "as §1"}, "[7]": {"test": "Antiproliferative activity against human Rh30 cells after 72 hrs by sulforhodamine B assay", "type": "functional, cell-based", "conditions": "SJRH30, 72 h", "procedure,_shortened": "as §1"}, "MKN-45": {"tested_on": "MKN-45", "test": "Antiproliferative activity against human MKN45 cells after 72 hrs by sulforhodamine B assay", "type": "functional, cell-based", "conditions": "MKN-45, 72 h", "procedure,_shortened": "as §1"}, "Mus musculus": {"tested_on": "Mus musculus", "test": "Toxicity in Kunming mouse bearing mouse S180 cells assessed as change in body weight at 25 mg/kg/day, ip for 7 days (reference value: 17.9 g)", "type": "organism-based, CCRF S-180", "set-up": "route intraperitoneal", "conditions": "in vivo, 168 h", "procedure,_shortened": "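Female Kunming mice, 7 weeks old and 18-22 g, were inoculated sc in the right armpit with S-180 sarcoma. From the next day they received ip injections at the stated daily dose for 7 days, alongside a normal-saline control group. Body weight was recorded at the start and at the end of treatment.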"}, "[8]": {"test": "Antiproliferative activity against human KB/VCR cells after 72 hrs by sulforhodamine B assay", "type": "functional, cell-based", "procedure,_shortened": "as §1"}, "LoVo": {"tested_on": "LoVo", "test": "Antiproliferative activity against human LoVo cells after 72 hrs by sulforhodamine B assay", "type": "functional, cell-based", "procedure,_shortened": "as §1"}, "HL-60": {"tested_on": "HL-60", "test": "Antiproliferative activity against human HL60 cells after 72 hrs by sulforhodamine B assay", "type": "functional, cell-based", "conditions": "HL-60, 72 h, in the assay text read “MTT assay” for “sulforhodamine B assay”", "procedure,_shortened": "as §1"}, "MDA-MB-231": {"tested_on": "MDA-MB-231", "test": "Antiproliferative activity against human MDA-MB-231 cells after 72 hrs by sulforhodamine B assay", "type": "functional, cell-based", "conditions": "MDA-MB-231, 72 h", "procedure,_shortened": "as §1"}, "HT-29 [9]": {"tested_on": "HT-29", "test": "Inhibition of DNA synthesis in human HT-29 cells measured at 0.25 to 1 uM by BrdU incorporation assay", "type": "functional, cell-based", "procedure,_shortened": "as §2"}, "[10]": {"target": "T1, DNA topoisomerase 2-alpha", "test": "Inhibition of topoisomerase-2 alpha in human HT-29 cells assessed as reversal of etoposide-mediated DNA double strand break measured as phosphorylated histone2A level at 30 uM by immunostaining", "type": "cell-based"}, "[11]": {"test": "Antiproliferative activity against human K562/A02 cells after 72 hrs by sulforhodamine B assay", "type": "functional, cell-based", "conditions": "K562/A02, 72 h, in the assay text read “MTT assay” for “sulforhodamine B assay”", "procedure,_shortened": "as §1"}, "A549": {"tested_on": "A549", "test": "Antiproliferative activity against human A549 cells after 72 hrs by sulforhodamine B assay", "type": "functional, cell-based", "conditions": "A549, 72 h", "procedure,_shortened": "as §1"}, "[12]": {"target": "T1, DNA topoisomerase 2-alpha", "test": "Inhibition of human topoisomerase 2alpha-mediated relaxation of pBR322"}, "[13]": {"test": "Antiproliferative activity against human MCF7/ADR cells after 72 hrs by sulforhodamine B assay", "type": "functional, cell-based", "conditions": "NCI/ADR-RES", "procedure,_shortened": "as §1"}, "CCRF S-180 [14]": {"tested_on": "CCRF S-180", "test": "Antitumor activity against mouse S180 cells transplanted in Kunming mouse assessed as inhibition of tumor growth at 50 mg/kg/day, ip for 7 days", "type": "functional", "conditions": "CCRF S-180, ip, 168 h, route intraperitoneal", "procedure,_shortened": "(§3)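 Female Kunming mice, 7 weeks old, 18-22 g, inoculated sc in the right armpit with S-180 sarcoma. Dosing began the next day, ip daily for 7 days; normal saline given iv as control. Tumours excised and weighed after treatment. Inhibitory rate (%) = (mean control tumour weight − mean treated tumour weight)/mean control tumour weight × 100.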"}, "HeLa": {"tested_on": "HeLa", "test": "Antiproliferative activity against human HeLa cells after 72 hrs by sulforhodamine B assay", "type": "functional, cell-based", "procedure,_shortened": "as §1"}, "KB": {"tested_on": "KB", "test": "Antiproliferative activity against human KB cells after 72 hrs by sulforhodamine B assay", "type": "functional, cell-based", "procedure,_shortened": "as §1"}, "[15]": {"target": "T1, DNA topoisomerase 2-alpha", "test": "Inhibition of topoisomerase 2alpha-mediated displacement of Hoechst 33258 from DNA assessed as decrease in fluorescence", "conditions": "concentration not given here"}, "CCRF S-180 [16]": {"tested_on": "CCRF S-180", "test": "Antitumor activity against mouse S180 cells transplanted in Kunming mouse assessed as inhibition of tumor growth at 25 mg/kg/day, ip for 7 days", "type": "functional", "conditions": "CCRF S-180, ip, 168 h, route intraperitoneal", "procedure,_shortened": "as §3"}, "HT-29 [17]": {"tested_on": "HT-29", "test": "Cell cycle arrest in human HT-29 cells assessed as accumulation at G1 phase at 0.5 to 1 uM after 24 hrs by flow cytometry", "type": "functional, cell-based", "procedure,_shortened": "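HT-29 cells stained with propidium iodide; cell-cycle distribution determined by flow cytometry.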"}, "HT-29 [18]": {"tested_on": "HT-29", "test": "Antiproliferative activity against human HT-29 cells after 72 hrs by sulforhodamine B assay", "type": "functional, cell-based", "conditions": "HT-29, 72 h", "procedure,_shortened": "as §1"}, "HL60/MX2": {"tested_on": "HL60/MX2", "test": "Cytotoxicity against human HL60/MX2 cells", "type": "functional, cell-based"}}, "note": "Calls of active or inactive are those of the source. No cut-off for these calls is given here.", "data": [{"molecule": "CN(C)C(=S)N/N=C/c1ccc2ccccc2n1", "values": [{"measurement": "inhibition", "setting": "[1]", "value": "Dose-dependent effect"}, {"measurement": "inhibition", "setting": "[2]", "value": "Active"}, {"measurement": "IC50", "setting": "MCF7", "value": 340, "unit": "nM"}, {"measurement": "IC50", "setting": "K562", "value": 60, "unit": "nM"}, {"measurement": "inhibition", "setting": "HT-29 [3]", "value": "Dose-dependent effect"}, {"measurement": "inhibition", "setting": "[4]", "value": "inactive"}, {"measurement": "inhibition", "setting": "[5]", "value": "inactive"}, {"measurement": "Kd", "setting": "[6]", "value": 18300, "unit": "nM"}, {"measurement": "IC50", "setting": "HCT-116", "value": 220, "unit": "nM"}, {"measurement": "IC50", "setting": "MKN-28", "value": 170, "unit": "nM"}, {"measurement": "IC50", "setting": "[7]", "value": 2, "unit": "nM"}, {"measurement": "IC50", "setting": "MKN-45", "value": 830, "unit": "nM"}, {"measurement": "Activity", "setting": "Mus musculus", "value": 23.9, "unit": "g"}, {"measurement": "IC50", "setting": "[8]", "value": 300, "unit": "nM"}, {"measurement": "IC50", "setting": "LoVo", "value": 60, "unit": "nM"}, {"measurement": "IC50", "setting": "HL-60", "value": 50, "unit": "nM"}, {"measurement": "IC50", "setting": "MDA-MB-231", "value": 20, "unit": "nM"}, {"measurement": "inhibition", "setting": "HT-29 [9]", "value": "Dose-dependent effect"}, {"measurement": "inhibition", "setting": "[10]", "value": "Active"}, {"measurement": "IC50", "setting": "[11]", "value": 60, "unit": "nM"}, {"measurement": "IC50", "setting": "A549", "value": 450, "unit": "nM"}, {"measurement": "inhibition", "setting": "[12]", "value": "Dose-dependent effect"}, {"measurement": "IC50", "setting": "[13]", "value": 200, "unit": "nM"}, {"measurement": "inhibition in vivo at 50 mg/kg/day", "setting": "CCRF S-180 [14]", "value": 76.7, "unit": "%"}, {"measurement": "IC50", "setting": "HeLa", "value": 90, "unit": "nM"}, {"measurement": "IC50", "setting": "KB", "value": 770, "unit": "nM"}, {"measurement": "inhibition", "setting": "[15]", "value": 22, "unit": "%"}, {"measurement": "inhibition in vivo at 25 mg/kg/day", "setting": "CCRF S-180 [16]", "value": 35.8, "unit": "%"}, {"measurement": "Activity", "setting": "HT-29 [17]", "value": "Active"}, {"measurement": "IC50", "setting": "HT-29 [18]", "value": 20, "unit": "nM"}, {"measurement": "Activity", "setting": "HL60/MX2", "value": "Active"}]}]}
